The source made the active and inactive calls. No cut-off for these calls is given here.
Experiments:
MV4-11 [1] = experiment: Induction of apoptosis in human MV4-11 cells assessed as increase in cleaved caspase-3 level at 1 to 2 uM after 24 hrs by Western blot method; type: functional, cell-based
Outline: (§1)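 MV4-11 (1,500,000/well) or PC-3 (300,000/well) grown 12 h, then treated 24 h at 1 and 2 μM, with 5 μM SAHA as reference. RIPA lysis, sonication and centrifugation, BCA normalization. NuPAGE 4–12% Bis-Tris gel in MES, transfer, primary antibodies 1/1000 overnight at 4 °C. Actin as loading control.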

Histone deacetylase 9 = Histone deacetylase 9 (Homo sapiens, UniProt Q9UKV0); experiment: Inhibition of recombinant human C-terminal His-tagged HDAC9 (604 to 1066 residues) expressed in baculovirus expression system using Boc-Lys(trifluoroacetyl)-AMC as substrate preincubated for 1 hr followed by substrate addition measured after 2 hrs by fluorescence assay
Chain of Histone deacetylase 9 (Q9UKV0 whole entry, the tested form may be a part): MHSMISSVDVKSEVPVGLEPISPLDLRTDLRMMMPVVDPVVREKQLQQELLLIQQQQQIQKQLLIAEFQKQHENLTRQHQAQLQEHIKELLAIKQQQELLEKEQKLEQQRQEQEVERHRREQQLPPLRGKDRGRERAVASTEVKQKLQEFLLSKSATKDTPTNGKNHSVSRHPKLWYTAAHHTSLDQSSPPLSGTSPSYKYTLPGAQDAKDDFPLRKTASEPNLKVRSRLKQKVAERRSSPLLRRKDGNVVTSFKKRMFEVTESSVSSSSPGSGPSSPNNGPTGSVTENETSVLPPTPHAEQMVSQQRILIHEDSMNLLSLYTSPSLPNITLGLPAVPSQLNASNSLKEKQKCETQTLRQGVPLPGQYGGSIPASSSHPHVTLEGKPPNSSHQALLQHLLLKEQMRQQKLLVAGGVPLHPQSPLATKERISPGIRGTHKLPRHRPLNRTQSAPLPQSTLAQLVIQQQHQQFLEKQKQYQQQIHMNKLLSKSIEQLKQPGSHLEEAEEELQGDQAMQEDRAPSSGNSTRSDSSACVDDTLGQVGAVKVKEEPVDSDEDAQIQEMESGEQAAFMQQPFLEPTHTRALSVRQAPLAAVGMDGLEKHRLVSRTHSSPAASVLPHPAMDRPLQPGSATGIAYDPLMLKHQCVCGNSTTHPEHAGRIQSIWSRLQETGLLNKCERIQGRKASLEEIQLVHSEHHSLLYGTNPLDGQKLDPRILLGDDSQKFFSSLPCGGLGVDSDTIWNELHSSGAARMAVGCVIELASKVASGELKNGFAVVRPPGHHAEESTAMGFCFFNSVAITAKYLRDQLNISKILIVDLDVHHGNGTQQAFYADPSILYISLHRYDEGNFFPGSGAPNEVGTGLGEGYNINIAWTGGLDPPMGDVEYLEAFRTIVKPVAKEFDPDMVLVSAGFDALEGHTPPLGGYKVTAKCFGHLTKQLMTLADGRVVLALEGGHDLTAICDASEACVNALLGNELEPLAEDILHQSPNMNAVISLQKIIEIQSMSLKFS
Outline: (§2)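 Recombinant HDAC incubated with serial compound dilutions at 30 °C for 1 h. Reaction run 2 h at 30 °C, stopped with developer containing trypsin and TSA. Fluorescence read after 30 min at 360/460 nm. Inhibition relative to control wells; IC50 from variable-slope fit.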

MV4-11 [2] = experiment: Antiproliferative activity against human MV4-11 cells assessed as cell death at 2 to 10 uM after 24 to 48 hrs by CellTiter-Blue assay; type: functional, cell-based
Outline: (§3)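 MV4-11 and PC-3 cells treated with 10 or 2 μM (or 0 μM) and sampled at 24 and 48 h. Viable cells measured by CellTiter-Blue resorufin fluorescence, read as in the EC50 assay, which is proportional to viable cell number. Representative of n = 2 experiments.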

MV4-11 [3] = experiment: Cell cycle arrest in human MV4-11 cells assessed as accumulation at subG1 phase after 24 hrs by propidium iodide staining based flow cytometry; type: functional
PC-3 [4] = experiment: Downregulation of HDAC1 protein expression in human PC3 cells at 1 to 2 uM after 24 hrs by Western blot method; type: functional, cell-based; outline: as §1
Histone deacetylase 7 = molecular target: T1, Histone deacetylase 7 (Homo sapiens, UniProt Q8WUI4); experiment: Inhibition of recombinant human N-terminal GST-tagged HDAC7 (518-end residues) expressed in baculovirus expression system using Boc-Lys(trifluoroacetyl)-AMC as substrate preincubated for 1 hr followed by substrate addition measured after 2 hrs by fluorescence assay; outline: as §2
T1 sequence (Q8WUI4 whole entry): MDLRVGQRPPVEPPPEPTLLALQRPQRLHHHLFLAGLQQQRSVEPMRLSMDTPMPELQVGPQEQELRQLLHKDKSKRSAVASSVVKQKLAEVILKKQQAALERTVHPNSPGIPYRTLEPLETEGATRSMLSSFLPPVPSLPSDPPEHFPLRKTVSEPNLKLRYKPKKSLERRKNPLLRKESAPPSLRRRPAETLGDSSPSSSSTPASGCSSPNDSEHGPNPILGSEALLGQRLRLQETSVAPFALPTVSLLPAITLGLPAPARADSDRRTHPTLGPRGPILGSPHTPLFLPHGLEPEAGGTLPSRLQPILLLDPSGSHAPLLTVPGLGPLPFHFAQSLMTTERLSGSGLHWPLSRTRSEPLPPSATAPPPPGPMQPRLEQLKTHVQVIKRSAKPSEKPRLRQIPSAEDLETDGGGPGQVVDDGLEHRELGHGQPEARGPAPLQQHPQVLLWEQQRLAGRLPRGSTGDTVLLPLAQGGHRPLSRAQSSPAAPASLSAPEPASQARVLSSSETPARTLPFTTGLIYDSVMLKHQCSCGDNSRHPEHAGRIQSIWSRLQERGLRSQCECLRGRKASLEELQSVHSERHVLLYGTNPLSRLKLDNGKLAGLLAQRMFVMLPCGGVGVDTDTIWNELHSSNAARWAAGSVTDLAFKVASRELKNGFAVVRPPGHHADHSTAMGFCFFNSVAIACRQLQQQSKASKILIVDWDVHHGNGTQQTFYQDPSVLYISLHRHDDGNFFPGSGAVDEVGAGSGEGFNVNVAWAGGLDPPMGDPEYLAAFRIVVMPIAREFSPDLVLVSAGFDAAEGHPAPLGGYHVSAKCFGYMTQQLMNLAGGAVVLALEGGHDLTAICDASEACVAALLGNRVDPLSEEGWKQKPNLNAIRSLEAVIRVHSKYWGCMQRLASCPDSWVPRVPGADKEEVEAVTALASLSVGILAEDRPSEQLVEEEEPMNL

Histone deacetylase 1 [5] = molecular target: T2, Histone deacetylase 1 (Homo sapiens, UniProt Q13547); settings: 0.25 to 2 uM
T2 sequence (Q13547 whole entry): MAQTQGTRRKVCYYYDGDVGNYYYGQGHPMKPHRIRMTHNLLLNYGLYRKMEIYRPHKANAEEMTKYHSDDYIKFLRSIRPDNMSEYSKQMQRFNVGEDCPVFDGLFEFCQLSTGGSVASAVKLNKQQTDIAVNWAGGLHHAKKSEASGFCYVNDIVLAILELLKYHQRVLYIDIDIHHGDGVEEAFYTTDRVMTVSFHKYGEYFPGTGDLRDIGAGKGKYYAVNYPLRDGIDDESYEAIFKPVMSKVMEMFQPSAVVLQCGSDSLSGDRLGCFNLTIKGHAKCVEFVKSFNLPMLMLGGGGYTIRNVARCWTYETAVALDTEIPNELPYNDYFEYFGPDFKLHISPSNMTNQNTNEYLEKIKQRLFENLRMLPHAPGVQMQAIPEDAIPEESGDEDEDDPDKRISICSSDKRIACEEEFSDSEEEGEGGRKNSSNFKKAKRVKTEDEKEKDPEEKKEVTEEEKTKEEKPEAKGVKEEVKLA

MV4-11 [6] = experiment: Induction of p53 degradation in human MV4-11 cells up to 500 nM after 6 hrs in presence of proteasome inhibitor bortezomib by Western blot analysis; type: functional, cell-based
[7] = molecular target: Histone deacetylase 3 (Homo sapiens) (UniProt O15379); settings: 0.25 to 2 uM
Chain of Histone deacetylase 3 (Homo sapiens) (O15379 whole entry): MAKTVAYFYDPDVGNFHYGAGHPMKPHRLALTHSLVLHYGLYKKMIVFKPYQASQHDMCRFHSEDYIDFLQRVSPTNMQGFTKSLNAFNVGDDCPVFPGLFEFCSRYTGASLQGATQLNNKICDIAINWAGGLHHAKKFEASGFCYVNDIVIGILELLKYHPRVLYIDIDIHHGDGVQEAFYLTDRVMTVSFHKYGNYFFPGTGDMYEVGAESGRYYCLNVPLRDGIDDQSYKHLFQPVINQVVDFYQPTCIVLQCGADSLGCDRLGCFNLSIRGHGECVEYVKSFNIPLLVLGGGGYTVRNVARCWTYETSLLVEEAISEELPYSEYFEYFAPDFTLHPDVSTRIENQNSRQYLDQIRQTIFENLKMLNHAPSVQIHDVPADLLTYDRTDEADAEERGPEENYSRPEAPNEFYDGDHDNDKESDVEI

Histone deacetylase 1 [8] = molecular target: T2, Histone deacetylase 1; settings: 0.25 to 2 uM; remark: listed apart in the source
PC-3 [9] = experiment: Antiproliferative activity against human PC3 cells assessed as cell viability at 2 uM after 48 hrs by CellTiter-Blue assay relative to control; type: functional, cell-based; outline: as §3
Histone deacetylase 2 = Histone deacetylase 2 (Homo sapiens, UniProt Q92769); settings: 0.25 to 2 uM
Chain of Histone deacetylase 2 (Q92769 whole entry): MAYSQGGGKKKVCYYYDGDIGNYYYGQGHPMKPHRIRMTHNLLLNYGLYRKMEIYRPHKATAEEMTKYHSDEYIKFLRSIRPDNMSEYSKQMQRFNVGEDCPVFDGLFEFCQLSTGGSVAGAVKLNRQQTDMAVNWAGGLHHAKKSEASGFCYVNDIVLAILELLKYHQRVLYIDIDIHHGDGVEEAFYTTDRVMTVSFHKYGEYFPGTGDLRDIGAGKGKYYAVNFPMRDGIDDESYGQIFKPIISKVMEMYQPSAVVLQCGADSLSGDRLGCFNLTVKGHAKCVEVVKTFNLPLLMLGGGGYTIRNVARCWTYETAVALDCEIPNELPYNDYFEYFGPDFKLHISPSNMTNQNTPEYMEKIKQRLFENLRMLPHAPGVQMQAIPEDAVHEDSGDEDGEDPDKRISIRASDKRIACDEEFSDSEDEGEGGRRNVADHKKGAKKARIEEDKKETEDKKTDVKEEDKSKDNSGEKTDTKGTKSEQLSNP

MV4-11 [10] = experiment: Induction of p53 degradation in human MV4-11 cells up to 2 uM up to 6 hrs by Western blot analysis; type: functional, cell-based
Histone deacetylase 5 = Histone deacetylase 5 (Homo sapiens, UniProt Q9UQL6); experiment: Inhibition of recombinant human HDAC5 expressed in baculovirus expression system using Boc-Lys(trifluoroacetyl)-AMC as substrate preincubated for 1 hr followed by substrate addition measured after 2 hrs by fluorescence assay; outline: as §2
Chain of Histone deacetylase 5 (Q9UQL6 whole entry): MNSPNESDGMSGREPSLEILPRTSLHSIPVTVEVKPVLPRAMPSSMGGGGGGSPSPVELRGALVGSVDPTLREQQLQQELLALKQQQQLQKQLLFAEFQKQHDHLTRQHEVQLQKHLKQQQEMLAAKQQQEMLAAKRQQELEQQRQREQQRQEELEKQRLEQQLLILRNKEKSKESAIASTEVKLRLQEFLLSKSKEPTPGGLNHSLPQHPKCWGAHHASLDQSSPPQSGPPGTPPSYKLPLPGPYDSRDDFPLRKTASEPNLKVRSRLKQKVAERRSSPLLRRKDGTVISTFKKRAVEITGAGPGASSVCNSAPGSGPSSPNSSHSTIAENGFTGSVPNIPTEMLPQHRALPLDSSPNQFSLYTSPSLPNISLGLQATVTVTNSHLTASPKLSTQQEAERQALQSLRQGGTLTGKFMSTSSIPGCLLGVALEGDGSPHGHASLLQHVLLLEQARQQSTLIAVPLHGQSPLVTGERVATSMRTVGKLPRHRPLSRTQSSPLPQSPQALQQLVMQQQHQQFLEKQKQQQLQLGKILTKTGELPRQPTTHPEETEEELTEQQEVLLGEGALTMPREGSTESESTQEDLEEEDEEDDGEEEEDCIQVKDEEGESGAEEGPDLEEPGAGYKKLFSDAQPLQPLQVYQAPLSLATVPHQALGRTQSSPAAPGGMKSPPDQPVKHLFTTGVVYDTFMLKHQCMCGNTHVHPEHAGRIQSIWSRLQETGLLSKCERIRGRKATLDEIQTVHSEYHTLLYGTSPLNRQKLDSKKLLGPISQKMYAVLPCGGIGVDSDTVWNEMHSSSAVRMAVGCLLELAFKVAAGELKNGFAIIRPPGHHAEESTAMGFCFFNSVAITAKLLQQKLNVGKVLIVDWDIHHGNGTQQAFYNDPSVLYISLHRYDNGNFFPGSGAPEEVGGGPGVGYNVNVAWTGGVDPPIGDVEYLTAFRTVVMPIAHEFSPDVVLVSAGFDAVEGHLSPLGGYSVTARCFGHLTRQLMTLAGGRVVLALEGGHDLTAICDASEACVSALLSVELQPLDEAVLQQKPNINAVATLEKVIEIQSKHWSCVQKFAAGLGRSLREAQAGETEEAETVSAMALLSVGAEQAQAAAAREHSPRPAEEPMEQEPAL

MV4-11 [11] = experiment: Antiproliferative activity against human MV4-11 cells assessed as cell death at 10 uM after 48 hrs by CellTiter-Blue assay; type: functional, cell-based; outline: as §3
MV4-11 [12] = experiment: Cell cycle arrest in human MV4-11 cells assessed as accumulation at G1/S phase at 0.5 uM after 24 hrs by propidium iodide staining based flow cytometry; type: functional
PC-3 [13] = experiment: Antiproliferative activity against human PC3 cells assessed as cell viability at 10 uM after 48 hrs by CellTiter-Blue assay relative to control; type: functional; settings: PC-3, 48 h, read-out: Activity; outline: as §3
MV4-11 [14] = experiment: Induction of apoptosis in human MV4-11 cells assessed as increase in cleaved PARP level at 1 to 2 uM after 24 hrs by Western blot method; type: functional, cell-based; outline: as §1
PC-3 [15] = experiment: Induction of apoptosis in human PC3 cells assessed as increase in cleaved caspase-3 level at 1 to 2 uM after 24 hrs by Western blot method; type: functional, cell-based; outline: as §1
[16] = molecular target: Matrix metalloproteinase 2/9 (Homo sapiens) (UniProt P08253+P14780); experiment: Inhibition of human MMP2/C-terminal hemopexin domain truncated MMP9 up to 50 uM preincubated for 10 to 15 mins followed by substrate addition measured after 2 hrs by fluorescence assay; type: protein assay
Chain of Matrix metalloproteinase 2/9 (Homo sapiens) (P08253 whole entry, looked up, the tested form may be a part): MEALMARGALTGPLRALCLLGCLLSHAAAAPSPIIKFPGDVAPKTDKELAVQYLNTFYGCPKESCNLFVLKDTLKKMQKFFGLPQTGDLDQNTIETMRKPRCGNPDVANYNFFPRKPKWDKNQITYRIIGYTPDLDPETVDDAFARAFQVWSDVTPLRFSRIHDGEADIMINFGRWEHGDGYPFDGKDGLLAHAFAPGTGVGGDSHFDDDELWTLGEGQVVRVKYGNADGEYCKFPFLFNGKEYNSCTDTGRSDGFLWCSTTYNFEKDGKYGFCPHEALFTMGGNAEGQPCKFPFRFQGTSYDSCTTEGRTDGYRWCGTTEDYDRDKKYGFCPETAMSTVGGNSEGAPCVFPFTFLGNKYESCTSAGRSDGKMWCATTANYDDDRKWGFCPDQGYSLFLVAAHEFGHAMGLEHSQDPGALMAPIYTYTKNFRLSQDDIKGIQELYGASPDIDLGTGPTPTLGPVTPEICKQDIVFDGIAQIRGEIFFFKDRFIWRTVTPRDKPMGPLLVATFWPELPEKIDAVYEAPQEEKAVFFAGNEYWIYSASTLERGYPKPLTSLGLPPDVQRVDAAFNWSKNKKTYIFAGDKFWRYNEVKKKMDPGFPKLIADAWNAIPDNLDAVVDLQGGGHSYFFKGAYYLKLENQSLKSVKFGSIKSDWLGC
Chain of Matrix metalloproteinase 2/9 (Homo sapiens) (P14780 whole entry, looked up, the tested form may be a part): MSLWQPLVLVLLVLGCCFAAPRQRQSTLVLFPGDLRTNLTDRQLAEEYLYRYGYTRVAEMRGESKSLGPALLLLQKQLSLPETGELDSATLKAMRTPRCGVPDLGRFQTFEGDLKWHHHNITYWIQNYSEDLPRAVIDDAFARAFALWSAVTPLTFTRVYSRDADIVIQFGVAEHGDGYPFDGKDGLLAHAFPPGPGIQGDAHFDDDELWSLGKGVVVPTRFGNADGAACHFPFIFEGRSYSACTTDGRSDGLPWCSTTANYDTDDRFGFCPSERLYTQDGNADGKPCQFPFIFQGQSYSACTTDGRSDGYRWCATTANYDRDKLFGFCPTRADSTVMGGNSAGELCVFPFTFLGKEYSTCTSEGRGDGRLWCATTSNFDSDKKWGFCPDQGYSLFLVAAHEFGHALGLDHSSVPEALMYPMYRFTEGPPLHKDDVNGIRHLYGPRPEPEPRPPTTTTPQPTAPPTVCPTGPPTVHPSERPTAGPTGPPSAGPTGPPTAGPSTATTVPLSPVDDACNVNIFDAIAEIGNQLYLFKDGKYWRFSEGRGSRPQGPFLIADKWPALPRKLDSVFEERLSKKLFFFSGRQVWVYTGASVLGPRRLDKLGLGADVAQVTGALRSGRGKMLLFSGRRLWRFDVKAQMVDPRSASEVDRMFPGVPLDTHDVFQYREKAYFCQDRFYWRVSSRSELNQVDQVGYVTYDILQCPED
Outline: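 Gelatinase kit assay: compound (100 μM stock), MMP inhibitor (40 μM stock) or activation buffer combined with MMP-2/MMP-9 in activation buffer. After 10–15 min, substrate added and incubated at 37 °C for 2 h. Fluorescence read at 320/405 nm.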

PC-3 [17] = experiment: Downregulation of HDAC6 protein expression in human PC3 cells at 1 to 2 uM after 24 hrs by Western blot method; type: functional, cell-based; outline: as §1

IC50 (Histone deacetylase 9): > 50 µM | IC50 (Histone deacetylase 7): > 50 µM | inhibition (Histone deacetylase 1 [5]): Active | inhibition [7]: Active | inhibition (Histone deacetylase 1 [8]): Active | inhibition (Histone deacetylase 2): Active | IC50 (Histone deacetylase 5): > 50 µM | inhibition [16]: inactive
Compound: CCCNNC(=O)c1ccc(NC(=O)[C@H](Cc2c[nH]c3ccccc23)NC(=O)c2ccc(OC)cc2)cc1
Activity (MV4-11 [1]): Active | Activity (MV4-11 [2]): Active | Activity (MV4-11 [3]): Dose-dependent effect | Activity (PC-3 [4]): inactive | Activity (MV4-11 [6]): inactive | Activity (PC-3 [9]): inactive | Activity (MV4-11 [10]): Active | Activity (MV4-11 [11]): Active | Activity (MV4-11 [12]): Active | viability at 10 µM (PC-3 [13]): 20% | Activity (MV4-11 [14]): Active | Activity (PC-3 [15]): inactive | Activity (PC-3 [17]): inactive

Reference: ChEMBL document CHEMBL4020839, “Class I HDAC Inhibitors Display Different Antitumor Mechanism in Leukemia and Prostatic Cancer Cells Depending on Their p53 Status” (J Med Chem, 2018)
